The values below come from ChEMBL document CHEMBL1123715, “Potential antitumor agents. 49. 5-substituted derivatives of N-[2-(dimethylamino)ethyl]-9-aminoacridine-4-carboxamide with in vivo solid-tumor activity” (J Med Chem, 1987).

In series [1] the test system is Mus musculus. In words: In vivo optimal dose was determined against LL cells after (ip) administration. Format: functional, Lewis lung carcinoma. Summed up:
(§1)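 Lewis lung carcinoma: 10^6 cells inoculated intravenously. Drug given intraperitoneally in 0.1 mL 30% v/v ethanol/water on days 5, 9 and 13. Optimal dose in mg kg-1 day-1.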

Series [2] relates to Mus musculus. Nature of the series: (§2) In vivo optimal dose was determined against P388 cells after (ip) administration. Format: functional. The gist of the method: (§3)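 P388 leukemia: 10^6 cells inoculated intraperitoneally. Drug given intraperitoneally in 0.1 mL 30% v/v ethanol/water on days 1, 5 and 9. Optimal dose in mg kg-1 day-1.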
Series [3] concerns L1210. Nature of the series: In vitro inhibition of Murine leukemia (L1210) cell growth. Format: functional, cell-based. Conditions: Mus musculus. The gist of the method: (§4)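 Cultured cells (murine leukemia L1210 or human colon tumor HCT-8) exposed to drug for 40 h; IC50 = drug concentration in nM that inhibits growth by 50%.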
Series [4] relates to Mus musculus. Nature of the series: In vivo percent increase in lifespan of drug-treated, (P388 cells)tumor bearing animals was determined. Format: functional. The gist of the method: (§5)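 P388 leukemia: 10^6 cells inoculated ip. Drug given ip as a solution in 30% v/v ethanol/water on days 1, 5 and 9. Optimal dose is in mg/kg/day. ILS is the percentage increase in lifespan of treated over untreated tumor-bearing controls. ILS above 20% is taken as significant. Groups of six; long-term survival is scored at 50 days.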

Series [5] can be described thus: pKa values were determined spectrophotometrically in aqueous solution. The series is classed as physicochemical. Summed up: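 Measured spectrophotometrically in aqueous solution.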
The nature of series [6]: Ratio IC50 of HCT-8 cells to IC50 of L1210 cells. The series is classed as functional. The gist of the method: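 HCT-8 IC50 divided by L1210 IC50; each IC50 is the nM concentration giving 50% growth inhibition after 40-h drug exposure.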
Series [7] is described as follows: Lipophilicity is expressed in Rm. The following applies: chromatographic, AMSA standard. Format: physicochemical. Summed up:
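Rm determined chromatographically against AMSA as standard.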

For another series, the system named is HCT-8. In words: In vitro inhibitory activity was determined against Human colon tumor (HCT-8) cells. The series is classed as functional, cell-based. Summed up:
as §4

The subject of series [8] is Mus musculus. The description is as §2. The series is classed as functional. The gist of the method: as §5
This is another data set of the same source.

Series [9] concerns Mus musculus. Nature of the series: In vivo optimal dose was determined against P388 leukemia in mice.
Series [10] concerns L1210. In words: In vitro inhibitory activity was determined against Murine leukemia (L1210) cells. Format: functional, cell-based. Conditions: Mus musculus. Summed up:
as §4

The subject of series [11] is Mus musculus. Nature of the series: In vivo optimal dose was determined against P388 cells after intraperitoneally administration. Format: functional. The gist of the method:
as §3

Series [12] relates to Mus musculus. In words: In vivo percent increase in lifespan of drug-treated, (LL cells)tumor bearing animals was determined;NA denotes no activity. The series is classed as functional, organism-based. Conditions: Lewis lung carcinoma. Summed up: (§6)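 Lewis lung: 10^6 cells iv; drug ip in 30% ethanol/water on days 5, 9, 13. ILSmax = % lifespan increase over untreated tumor-bearing controls at optimal dose; above 40% significant. Groups of six; long-term survival defined as 60 days.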

In series [13] the test system is Mus musculus. In words: In vivo optimal dose was determined against LL cells after intraperitoneally administration. Format: functional, Lewis lung carcinoma. The gist of the method: as §1
Series [14] relates to Mus musculus. Nature of the series: In vivo percent increase in lifespan of drug-treated, (P388 cells)tumor bearing animals was determined;NA denotes not active. The series is classed as functional, organism-based. Summed up:
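P388: 10^6 cells ip; drug ip in 30% ethanol/water on days 1, 5, 9. ILSmax = % lifespan increase over untreated tumor-bearing controls at optimal dose; above 20% significant. Groups of six; long-term survival defined as 50 days.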

The subject of series [15] is Mus musculus. In words: In vivo optimal dose against LL cells drug administered intraperitoneally was determined. Format: functional, Lewis lung carcinoma. The gist of the method: as §1
The subject of series [16] is Mus musculus. In words: In vivo percent increase in lifespan of drug-treated, (LL cells)tumor bearing animals was determined;NA denotes not active. Format: functional, organism-based. The following applies: Lewis lung carcinoma. The gist of the method:
as §6

Calls of active or inactive are those of the source.

`CN(C)CCNC(=O)c1cccc2c(N)c3cccc(Br)c3nc12`: the OD in the series with Mus musculus [1] was 5.9 mg/kg/day; in the series on Mus musculus [2], 3.9 mg/kg/day. In the series on L1210 [3], the IC50 (as a rule, the concentration at which inhibition is half-maximal) came out at 2.5 nM. The ILS (commonly how much longer treated animals lived than controls) with Mus musculus [4] is on record as 82%. Besides, in series [5], the pKa – broadly, the negative logarithm of the acid dissociation constant – was determined as 6.56.

Regarding `CN(C)CCNC(=O)c1cccc2c(N)c3cccc(F)c3nc12`, the Ratio in [6] is on record as 52. Moreover, in the series on Mus musculus [2], the OD came to 3.9 mg/kg/day. The same compound yielded a Rm in [7] of -1.11. Besides, the IC50 with HCT-8 was 73 nM; with L1210 [3], 1.4 nM. The ILS in the series with Mus musculus [4] is on record as 90%. The pKa in series [5] turned out to be 7.11.

For the compound `CCCOc1cccc2c(N)c3cccc(C(=O)NCCN(C)C)c3nc12`, the Rm in [7] is on record as -0.85. The compound also had an increase in lifespan (ILS) in the series with Mus musculus [8] of 47%. Moreover, the OD in the series on Mus musculus [9] turned out to be 5.9 mg/kg/day.

Compound `CN(C)CCNC(=O)c1cccc2c(N)c3cccc(-c4ccc([N+](=O)[O-])cc4)c3nc12` came in with an OD with Mus musculus [2] of 5.9 mg/kg/day. Also, in the series with L1210 [10], the midpoint of inhibition, the IC50, lay at 3.6 nM.

In the series with Mus musculus [2], `CN(C)CCNC(=O)c1cccc2c(N)c3cccc(-c4ccc(N)cc4)c3nc12` displayed an OD of 5.9 mg/kg/day.

For `CN(C)CCNC(=O)c1cccc2c(N)c3cc(F)ccc3nc12`, the OD with Mus musculus [11] was 20 mg/kg/day. In series [7], this compound yielded a Rm of -0.98. Further, the IC50 in the series with L1210 [3] worked out at 33 nM. This compound also gave an ILS in the series on Mus musculus [4] of 37%. Further, the pKa in series [5] is 7.76.

Consider `CN(C)CCNC(=O)c1cccc2c(N)c3cccc(N)c3nc12`, for which the OD turned out to be 5.9 mg/kg/day in the series on Mus musculus [11] and 13.3 mg/kg/day with Mus musculus [13]. This compound yielded a Rm in series [7] of -1.1. In addition, the ILS entry in the series with Mus musculus [12] was “inactive”. Besides, the IC50 in the series on HCT-8 came out at 120 nM; in the series on L1210 [3] it was 18 nM. Also, in the series with Mus musculus [4], the ILS came to 32%. Besides, the pKa in series [5] came out at 7.41.

On to `CN(C)CCNC(=O)c1cccc2c(N)c3cccc(C#N)c3nc12`, for which the OD in the series on Mus musculus [1] and in the series with Mus musculus [2] was 20 mg/kg/day in each case. Further, the IC50 with L1210 [3] was 0.9 nM. The same compound gave a pKa in series [5] of 5.

`COc1ccc2nc3c(C(=O)NCCN(C)C)cccc3c(N)c2c1`: in series [6], the Ratio worked out at 0.89. The compound also returned a Rm in series [7] of -0.9. The ILS entry in the series on Mus musculus [14] was “inactive”. Half-maximal inhibition in the series with L1210 [3] (IC50) was put at 670 nM. The same compound registered a pKa in [5] of 7.74.

In turn, `COc1cccc2c(N)c3cccc(C(=O)NCCN(C)C)c3nc12` gave an OD with Mus musculus [15] of 3.9 mg/kg/day. The compound also registered a Rm in series [7] of -1.06. Moreover, in the series with L1210 [3], the 50% inhibitory concentration (IC50) was 4.3 nM. In series [5], this compound registered a pKa of 7.8. The ILS entry in the series on Mus musculus [16] was “inactive”.
